Assay results published in ChEMBL document CHEMBL4342521 (J Med Chem, 2020).
pEC50, pIC50: −log10 of the molar value. The source made the active and inactive calls. The calls are words filed in the database; no cut-off is given here.

Assays:
[1] = system: MV4-11; test: Induction of apoptosis in human MV4-11 cells harboring wild type p53/FLT3-ITD mutant assessed as cleavage of pro-caspase 3 at 100 nM after 24 hrs by Western blot analysis; format: functional, cell-based
Method in brief: (§1)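 Cells (1,500,000 per well) grown 12 h, then drug-treated as specified. Lysed in RIPA buffer, sonicated, centrifuged, protein normalized by BCA. Run on 4–12% Bis-Tris gels in MES, transferred, probed overnight at 4 °C with primary antibodies at 1/1000. Actin served as reference for LC3-II quantitation.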

[2] = system: RS4-11; test: Induction of apoptosis in human RS4:11 cells harboring wild type p53/FLT3 assessed as cleavage of pro-caspase 3 at 100 nM after 24 hrs by Western blot analysis; format: functional, cell-based; method in brief: as §1
[3] = Mutagenecity in Salmonella typhimurium TA100 at 10 uM in presence of S9 liver homogenate after 2 to 3 days by mini-Ames test; format: toxicity; details: salmonella enterica subsp. enterica serovar typhimurium, s9, 10 µM
Method in brief: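 Compound was tested at a final 10 μM undiluted plus four serial dilutions, with S9 mix and glucose/biotin/trace-histidine exposure solution, for 100 min at 37 °C. Reversion medium was added and cultures dispensed to 96 wells for 2–3 days at 37 °C. Yellow or partial-yellow wells were scored positive; 2-aminoanthracene was the positive control.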

[4] = Cmax in BALB/c mouse at 50 mg/kg, po via gavage after 24 hrs by Lc-MS/MS analysis; format: ADME, organism-based; set-up: dose 50 mg/kg, route oral; details: in vivo
[5] = Half life in BALB/c mouse at 50 mg/kg, po via gavage after 24 hrs by Lc-MS/MS analysis; format: ADME, organism-based; details: in vivo
[6] = AUC (0 to infinity) in BALB/c mouse at 50 mg/kg, po via gavage after 24 hrs by Lc-MS/MS analysis; format: ADME, organism-based; set-up: dose 50 mg/kg, time infinity, route oral; details: in vivo
[7] = Oral bioavailability in BALB/c mouse at 50 mg/kg dosed via gavage after 24 hrs by Lc-MS/MS analysis; format: ADME, organism-based; details: in vivo
[8] = biological target: Histone deacetylase 1 (Homo sapiens, UniProt Q13547); test: Inhibition of recombinant HDAC1 (unknown origin) using Boc-Lys(acetyl)-AMC as substrate preincubated for 1 hr followed by substrate addition and measured after 2 hrs by fluorescence based micro plate reader analysis
[9] = biological target: Histone deacetylase 2 (Homo sapiens, UniProt Q92769)
[10] = biological target: Histone deacetylase 3/Nuclear receptor corepressor 2 (HDAC3/NCoR2) (Homo sapiens, UniProt O15379); test: biochemical; set-up: species or system Sf9
[11] = biological target: T1, Protein deacetylase HDAC6 (Homo sapiens, UniProt Q9UBN7); test: Inhibition of recombinant HDAC6 (unknown origin) using Boc-Lys(acetyl)-AMC as substrate preincubated for 1 hr followed by substrate addition and measured after 2 hrs by fluorescence based micro plate reader analysis
T1 sequence (Q9UBN7 whole entry): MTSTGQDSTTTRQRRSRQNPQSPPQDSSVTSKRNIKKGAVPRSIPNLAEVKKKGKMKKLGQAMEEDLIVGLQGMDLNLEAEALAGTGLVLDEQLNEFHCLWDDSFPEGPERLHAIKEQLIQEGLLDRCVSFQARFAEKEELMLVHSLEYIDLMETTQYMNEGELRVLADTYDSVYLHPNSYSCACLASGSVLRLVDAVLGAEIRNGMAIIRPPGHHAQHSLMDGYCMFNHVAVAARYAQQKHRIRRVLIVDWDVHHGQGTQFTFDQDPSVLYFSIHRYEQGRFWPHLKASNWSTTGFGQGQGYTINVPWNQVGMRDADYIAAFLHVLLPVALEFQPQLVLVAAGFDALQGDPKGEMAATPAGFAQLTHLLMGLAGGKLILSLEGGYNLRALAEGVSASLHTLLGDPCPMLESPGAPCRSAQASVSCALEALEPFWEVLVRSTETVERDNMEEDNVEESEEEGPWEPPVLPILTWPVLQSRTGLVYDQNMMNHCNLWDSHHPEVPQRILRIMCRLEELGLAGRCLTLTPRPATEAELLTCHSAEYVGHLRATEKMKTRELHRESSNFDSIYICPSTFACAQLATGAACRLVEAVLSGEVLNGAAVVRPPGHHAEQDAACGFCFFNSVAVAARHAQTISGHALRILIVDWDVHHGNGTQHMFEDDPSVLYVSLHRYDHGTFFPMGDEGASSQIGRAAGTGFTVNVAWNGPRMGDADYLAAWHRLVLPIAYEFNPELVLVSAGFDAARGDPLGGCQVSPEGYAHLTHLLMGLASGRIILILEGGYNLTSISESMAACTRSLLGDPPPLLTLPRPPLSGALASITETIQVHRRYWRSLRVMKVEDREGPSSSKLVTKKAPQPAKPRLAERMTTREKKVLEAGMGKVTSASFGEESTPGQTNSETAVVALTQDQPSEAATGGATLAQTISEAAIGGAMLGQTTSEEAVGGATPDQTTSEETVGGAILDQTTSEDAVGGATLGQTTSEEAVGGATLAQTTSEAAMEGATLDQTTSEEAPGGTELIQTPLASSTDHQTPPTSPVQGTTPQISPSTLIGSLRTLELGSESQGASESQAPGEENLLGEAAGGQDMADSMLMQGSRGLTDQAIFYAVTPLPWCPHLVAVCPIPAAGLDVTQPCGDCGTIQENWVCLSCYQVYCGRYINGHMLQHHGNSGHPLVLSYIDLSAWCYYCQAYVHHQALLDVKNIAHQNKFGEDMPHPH

[12] = system: MV4-11; test: Inhibition of autophagy in human MV4-11 cells assessed as LC3-II degradation at 5 uM after 24 hrs by Western blot analysis; format: functional, cell-based; method in brief: as §1
[13] = system: MV4-11; test: Antiproliferative activity against human MV4-11 cells at 50 uM after 48 hrs by CellTiter-Blue dye based spectrophotometric analysis; format: functional, cell-based
[14] = system: MV4-11; test: cells; details: Homo sapiens, MV4-11, 48 h
[15] = system: MV4-11; test: Induction of apoptosis in human MV4-11 cells harboring wild type p53/FLT3-ITD mutant assessed as cleavage of pro-caspase 3 at 5000 nM after 24 hrs by Western blot analysis; format: functional, cell-based; method in brief: as §1
[16] = system: RS4-11; test: Induction of apoptosis in human RS4:11 cells harboring wild type p53/FLT3 assessed as cleavage of pro-caspase 3 at 5000 nM after 24 hrs by Western blot analysis; format: functional, cell-based; method in brief: as §1
[17] = system: MV4-11; test: Induction of apoptosis in human MV4-11 cells harboring wild type p53/FLT3-ITD mutant assessed as cleavage of pro-caspase 3 at 50 to 200 nM after 24 hrs by Western blot analysis; format: functional, cell-based; method in brief: as §1
[18] = system: MV4-11; test: Down regulation of FTL3 in human MV4-11 cells harboring wild type p53/FLT3-ITD mutant at 50 to 200 nM after 24 hrs by Western blot analysis; format: functional, cell-based; method in brief: as §1
[19] = system: MV4-11; test: Down regulation of STAT5 in human MV4-11 cells harboring wild type p53/FLT3-ITD mutant at 50 to 200 nM after 24 hrs by Western blot analysis; format: functional, cell-based; method in brief: as §1
[20] = system: MV4-11; test: Induction of apoptosis in human MV4-11 cells harboring wild type p53/FLT3-ITD mutant assessed as cleavage of pro-caspase 3 at 1000 to 5000 nM after 24 hrs by Western blot analysis; format: functional, cell-based; method in brief: as §1

Chain of Histone deacetylase 1 (Q13547 whole entry): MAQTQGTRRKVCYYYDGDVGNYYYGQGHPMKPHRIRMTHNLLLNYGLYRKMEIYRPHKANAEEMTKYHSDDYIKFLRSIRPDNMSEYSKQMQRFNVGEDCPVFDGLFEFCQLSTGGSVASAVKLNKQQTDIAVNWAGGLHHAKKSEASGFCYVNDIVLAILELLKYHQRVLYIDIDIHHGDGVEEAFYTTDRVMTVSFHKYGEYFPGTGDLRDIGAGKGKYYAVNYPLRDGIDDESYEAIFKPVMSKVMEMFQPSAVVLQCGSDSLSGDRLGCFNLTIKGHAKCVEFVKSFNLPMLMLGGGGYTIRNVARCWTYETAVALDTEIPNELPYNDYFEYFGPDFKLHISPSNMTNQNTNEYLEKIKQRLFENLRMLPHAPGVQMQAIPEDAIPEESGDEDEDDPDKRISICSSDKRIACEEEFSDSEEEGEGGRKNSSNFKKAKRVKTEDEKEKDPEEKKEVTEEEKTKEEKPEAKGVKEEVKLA
Chain of Histone deacetylase 3/Nuclear receptor corepressor 2 (HDAC3/NCoR2) (O15379 whole entry): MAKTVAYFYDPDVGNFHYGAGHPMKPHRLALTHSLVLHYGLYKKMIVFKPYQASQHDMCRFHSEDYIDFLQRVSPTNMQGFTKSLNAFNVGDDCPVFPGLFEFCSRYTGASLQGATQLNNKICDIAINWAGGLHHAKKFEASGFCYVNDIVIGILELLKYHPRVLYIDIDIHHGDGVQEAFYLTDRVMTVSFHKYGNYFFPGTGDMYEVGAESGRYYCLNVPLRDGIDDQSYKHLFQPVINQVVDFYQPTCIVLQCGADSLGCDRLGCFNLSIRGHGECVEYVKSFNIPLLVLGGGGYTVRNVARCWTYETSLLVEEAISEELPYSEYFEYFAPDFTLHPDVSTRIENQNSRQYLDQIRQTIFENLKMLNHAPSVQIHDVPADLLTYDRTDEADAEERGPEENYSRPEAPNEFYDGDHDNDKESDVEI
Chain of Histone deacetylase 3/Nuclear receptor corepressor 2 (HDAC3/NCoR2) (Q9Y618 whole entry, further chain): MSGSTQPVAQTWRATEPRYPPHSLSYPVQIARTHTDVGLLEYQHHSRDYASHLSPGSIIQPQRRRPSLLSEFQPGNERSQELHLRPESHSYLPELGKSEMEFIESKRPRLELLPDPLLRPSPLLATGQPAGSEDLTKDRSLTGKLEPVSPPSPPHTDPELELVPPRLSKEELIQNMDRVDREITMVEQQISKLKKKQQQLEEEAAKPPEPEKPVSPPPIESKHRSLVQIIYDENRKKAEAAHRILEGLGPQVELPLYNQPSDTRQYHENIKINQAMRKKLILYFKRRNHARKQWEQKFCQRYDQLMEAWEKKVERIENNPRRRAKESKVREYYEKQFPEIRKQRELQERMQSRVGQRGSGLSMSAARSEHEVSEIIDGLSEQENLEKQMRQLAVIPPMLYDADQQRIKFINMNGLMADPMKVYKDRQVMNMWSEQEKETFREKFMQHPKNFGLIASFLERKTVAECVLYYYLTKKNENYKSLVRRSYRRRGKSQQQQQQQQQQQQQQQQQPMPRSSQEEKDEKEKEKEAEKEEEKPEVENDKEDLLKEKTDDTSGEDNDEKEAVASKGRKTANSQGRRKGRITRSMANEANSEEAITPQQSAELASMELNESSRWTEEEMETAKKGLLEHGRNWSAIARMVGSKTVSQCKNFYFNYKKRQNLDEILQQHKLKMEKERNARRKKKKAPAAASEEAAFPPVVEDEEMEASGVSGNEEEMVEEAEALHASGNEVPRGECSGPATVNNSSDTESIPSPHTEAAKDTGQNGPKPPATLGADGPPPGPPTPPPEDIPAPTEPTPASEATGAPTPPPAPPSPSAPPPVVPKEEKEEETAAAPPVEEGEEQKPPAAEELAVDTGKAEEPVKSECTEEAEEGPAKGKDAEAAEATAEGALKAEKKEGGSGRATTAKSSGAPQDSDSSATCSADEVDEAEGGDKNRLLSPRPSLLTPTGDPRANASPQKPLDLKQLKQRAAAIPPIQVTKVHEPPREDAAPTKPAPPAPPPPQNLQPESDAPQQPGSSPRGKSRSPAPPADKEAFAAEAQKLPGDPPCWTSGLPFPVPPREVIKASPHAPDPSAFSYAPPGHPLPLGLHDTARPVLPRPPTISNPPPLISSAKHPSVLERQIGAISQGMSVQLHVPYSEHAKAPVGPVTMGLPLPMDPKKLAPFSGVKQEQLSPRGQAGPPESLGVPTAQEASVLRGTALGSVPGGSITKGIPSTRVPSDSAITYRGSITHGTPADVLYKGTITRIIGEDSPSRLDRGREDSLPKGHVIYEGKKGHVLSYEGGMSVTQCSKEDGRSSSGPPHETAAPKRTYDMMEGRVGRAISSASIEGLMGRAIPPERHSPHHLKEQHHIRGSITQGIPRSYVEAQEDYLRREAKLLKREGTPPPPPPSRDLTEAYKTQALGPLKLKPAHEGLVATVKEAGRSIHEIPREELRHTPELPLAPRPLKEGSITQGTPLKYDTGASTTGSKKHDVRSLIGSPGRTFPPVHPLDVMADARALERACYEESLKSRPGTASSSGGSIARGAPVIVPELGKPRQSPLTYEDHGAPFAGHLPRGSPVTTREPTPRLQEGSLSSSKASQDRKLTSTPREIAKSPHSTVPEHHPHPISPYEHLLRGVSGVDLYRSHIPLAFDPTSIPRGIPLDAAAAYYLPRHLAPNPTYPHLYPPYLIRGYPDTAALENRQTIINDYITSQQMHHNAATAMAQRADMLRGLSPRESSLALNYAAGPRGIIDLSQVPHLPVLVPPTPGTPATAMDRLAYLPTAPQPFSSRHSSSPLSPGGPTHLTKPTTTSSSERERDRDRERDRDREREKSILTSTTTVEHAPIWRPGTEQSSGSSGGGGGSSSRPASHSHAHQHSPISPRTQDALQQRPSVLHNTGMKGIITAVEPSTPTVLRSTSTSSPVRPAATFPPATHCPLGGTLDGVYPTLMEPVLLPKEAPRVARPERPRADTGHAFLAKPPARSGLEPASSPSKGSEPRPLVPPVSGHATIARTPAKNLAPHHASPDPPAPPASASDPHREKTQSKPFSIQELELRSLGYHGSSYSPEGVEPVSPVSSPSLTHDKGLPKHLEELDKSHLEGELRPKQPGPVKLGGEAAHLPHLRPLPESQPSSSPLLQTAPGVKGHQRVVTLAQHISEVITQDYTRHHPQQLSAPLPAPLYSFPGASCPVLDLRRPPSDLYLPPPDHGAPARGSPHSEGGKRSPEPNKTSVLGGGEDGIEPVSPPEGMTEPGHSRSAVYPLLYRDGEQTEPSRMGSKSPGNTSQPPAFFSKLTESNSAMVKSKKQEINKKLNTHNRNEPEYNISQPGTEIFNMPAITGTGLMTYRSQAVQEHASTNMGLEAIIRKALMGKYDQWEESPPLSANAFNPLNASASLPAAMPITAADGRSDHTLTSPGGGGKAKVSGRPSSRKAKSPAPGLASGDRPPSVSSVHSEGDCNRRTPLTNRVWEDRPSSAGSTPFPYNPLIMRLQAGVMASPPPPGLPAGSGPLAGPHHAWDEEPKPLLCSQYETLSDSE
Chain of Histone deacetylase 2 (Q92769 whole entry): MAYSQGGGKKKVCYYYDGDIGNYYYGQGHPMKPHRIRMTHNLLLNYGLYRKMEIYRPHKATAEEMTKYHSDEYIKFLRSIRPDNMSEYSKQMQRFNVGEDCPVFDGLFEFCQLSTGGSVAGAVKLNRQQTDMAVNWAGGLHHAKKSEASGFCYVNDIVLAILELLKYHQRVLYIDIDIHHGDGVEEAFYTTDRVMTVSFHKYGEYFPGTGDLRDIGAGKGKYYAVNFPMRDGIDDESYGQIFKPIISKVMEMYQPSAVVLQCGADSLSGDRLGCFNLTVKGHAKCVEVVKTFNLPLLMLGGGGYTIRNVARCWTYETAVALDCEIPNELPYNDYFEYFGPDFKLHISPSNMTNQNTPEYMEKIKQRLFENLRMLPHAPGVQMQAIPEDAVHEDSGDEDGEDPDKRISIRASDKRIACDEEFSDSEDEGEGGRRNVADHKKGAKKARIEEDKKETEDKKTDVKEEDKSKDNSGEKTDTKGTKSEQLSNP

pIC50 [8]	pIC50 [9]	pIC50 [10]	pIC50 [11]	Compound	also measured
5.53	5.09	6.26	< 4.30	CCCN(CC)NC(=O)/C=C/c1ccc(CNCCc2c(C)[nH]c3ccccc23)cc1	
4.96	4.89	6.00	< 4.30	Cc1[nH]c2ccccc2c1CCNCc1ccc(/C=C/C(=O)NN(C)C)cc1	Activity [13]: inactive
6.68	5.49	6.64	< 4.30	CCCCN(CCC)NC(=O)/C=C/c1ccc(CNCCc2c(C)[nH]c3ccccc23)cc1	
7.53	6.97	7.70	< 4.30	CCCNNC(=O)c1ccc(CNCCc2c(C)[nH]c3ccccc23)cc1	
7.24	6.76	7.46	< 4.30	Cc1[nH]c2ccccc2c1CCNCc1ccc(/C=C/C(=O)NNCCC#N)cc1	
5.07	< 5.00	5.51	< 4.30	Cc1[nH]c2ccccc2c1CCNCc1ccc(/C=C/C(=O)NN2CCCC2)cc1	Activity [13]: inactive
5.01	< 5.00	5.28	< 4.30	Cc1[nH]c2ccccc2c1CCNCc1ccc(/C=C/C(=O)NNCCN)cc1	
5.96	5.38	6.51	< 4.30	COC(=O)CCNNC(=O)/C=C/c1ccc(CNCCc2c(C)[nH]c3ccccc23)cc1	
< 5.00	< 5.00	< 5.00	< 4.30	Cc1[nH]c2ccccc2c1CCNCc1ccc(/C=C/C(=O)NN2CCCCC2)cc1	Activity [13]: inactive
6.38	5.86	7.60	< 4.30	CCCN(CCC)NC(=O)/C=C/c1ccc(CNCCc2c(C)[nH]c3ccccc23)cc1	
6.42	5.14	6.49	< 4.30	CCCCCN(CCC)NC(=O)/C=C/c1ccc(CNCCc2c(C)[nH]c3ccccc23)cc1	

Further lines, the compound ahead of its results:

Compound	pIC50 [8]	pIC50 [9]	pIC50 [10]	pIC50 [11]	also measured
Cc1[nH]c2ccccc2c1CCNCc1ccc(/C=C/C(=O)NO)cc1 [PANOBINOSTAT]					Activity [1]: Active; Activity [2]: Active; Activity [3]: Toxic; Cmax [4]: 116 ng/mL; half-life [5]: 2.9 h; AUC(0-inf) [6]: 126 ng·h/mL; bioavailability [7]: 4.62%
CCN(CC)CCCC(C)Nc1ccnc2cc(Cl)ccc12 (stereo not drawn)					inhibition [12]: Active
CCCCCCN(CCC)NC(=O)/C=C/c1ccc(CNCCc2c(C)[nH]c3ccccc23)cc1	5.54	5.01	6.84	< 4.30	
CCCNNC(=O)c1ccc(NCc2ccccc2)cc1	7.80	7.17	8.21	< 4.30	
CCCNNC(=O)c1ccc(NC(=O)c2ccccc2)cc1	7.03	6.32	7.31	< 4.30	
CCCNNC(=O)c1cccc(CN(CCc2c(C)[nH]c3ccccc23)C(=O)OC(C)(C)C)c1	5.60	< 5.30	< 5.30	< 4.30	
CCCNNC(=O)c1ccc(CNCc2ccccc2)cc1	7.06	6.36	7.01	< 4.30	pEC50 [14]: 6.76
O=C(CCCCCCC(=O)Nc1ccccc1)NO					Activity [15]: Active; Activity [16]: Active
Cc1[nH]c2ccccc2c1CCNCc1ccc(/C=C/C(=O)NN(CCCO)CCCO)cc1	< 5.00	< 5.00	< 5.00	< 4.30	Activity [13]: inactive
CCCNNC(=O)c1ccc(CNC(=O)/C=C/c2ccccc2)cc1					Activity [17]: Active; Activity [18]: Active; Activity [19]: Active
Nc1ccc2cc3ccccc3cc2c1 [2-AMINOANTHRACENE]					Activity [3]: Toxic
CCCNNC(=O)c1cccc(CNCCc2c(C)[nH]c3ccccc23)c1	5.78	5.31	6.17	< 4.30	
CCCNNC(=O)c1ccc(CN(Cc2ccccc2)C(=O)OC(C)(C)C)cc1	6.66	6.24	7.11	< 4.30	
Nc1ccccc1NC(=O)c1ccc(CNC(=O)OCc2cccnc2)cc1					Activity [20]: Active
CCCNNC(=O)/C=C/c1ccc(CN(CCc2c(C)[nH]c3ccccc23)C(=O)OC(C)(C)C)cc1	6.74	5.89	7.78	< 4.30	
CCCNNC(=O)c1ccc(CN(CCc2c(C)[nH]c3ccccc23)C(=O)OC(C)(C)C)cc1	7.54	6.56	7.90	< 4.30	
CCCNNC(=O)c1ccc(OCc2ccccc2)cc1	7.25	6.76	7.61	< 4.30	
